IC50 data for 29 compounds are collected here from ChEMBL document CHEMBL1770062, “Synthesis and in vitro antitumor activity of new butenolide-containing dithiocarbamates” (Bioorg Med Chem Lett, 2011).

SMILES strings stand for the structures.

What all share (type): functional, cell-based
The nature of test [1]: Antitumor activity against human EC9706 cells after 72 hrs by MTT assay. A digest of the protocol: (§1)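 Cells in RPMI 1640 with 10% FBS, 2 mm glutamine, penicillin and streptomycin were seeded at 5 × 10³ per well in 96-well plates. After 24 h at 37 °C the medium was replaced with medium holding compound at several concentrations, and cells were exposed for 72 h. MTT (5 mg/mL stock in PBS) was added for 4 h at 37 °C, formazan was dissolved in DMSO and absorbance read at 490 nm. IC50 was taken from dose–response curves, at least three independent experiments, mean ± SE.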

Test [2] can be described thus: Antitumor activity against human SPC-A1 cells after 72 hrs by MTT assay. In a few lines:
as §1
(In general: Tetrazolium assays rely on reduction of a dye to a coloured formazan, in cell work by metabolically active cells.)

Another test has as its system HeLa. As to the kind of experiment: Antitumor activity against human HeLa cells after 72 hrs by MTT assay. In a few lines: as §1
The subject of another test is PC-3. As to the kind of experiment: Antitumor activity against human PC3 cells after 72 hrs by MTT assay. In a few lines: as §1
A further test has as its system MCF7. As to the kind of experiment: Antitumor activity against human MCF7 cells after 72 hrs by MTT assay. In a few lines:
as §1

[3] abbreviates: Homo sapiens, EC9706, 72 h, read-out: IC50.
[4] abbreviates: Homo sapiens, SPCA1, 72 h, read-out: IC50.
The mark [5] stands for this setting: Homo sapiens, HeLa, 72 h, read-out: IC50.
Where [6] appears, read: Homo sapiens, PC-3, 72 h, read-out: IC50.
[7] abbreviates: Homo sapiens, MCF7, 72 h, read-out: IC50.

The IC50 is the concentration at which inhibition is half-maximal.

On to `CNC(=S)SCC1=CCOC1=O`, for which the IC50 in test [1] (setting [3]) is 85.4 µM; in test [2] (setting [4]) it was 43.9 µM; with HeLa (setting [5]) it was 36.1 µM; in the test on PC-3 (setting [6]), 76.5 µM; in the test on MCF7 (setting [7]) it was 83.1 µM.
For the compound `CCNC(=S)SCC1=CCOC1=O`, the IC50 is 44.4 µM in test [1] (setting [3]); “Not Active” in test [2] (spc-a1); “Not Active” in the test on HeLa (hela); 30.6 µM in the test with PC-3 (setting [6]); 80.1 µM in the test with MCF7 (setting [7]).
Consider `CN(C)C(=S)SCC1=CCOC1=O`, for which the IC50 was 182 µM in test [1] (setting [3]); over 50 µg/mL in test [2] (setting [4]); 114 µM with HeLa (setting [5]); 147 µM in the test with PC-3 (setting [6]); over 50 µg/mL in the test with MCF7 (setting [7]).
In the case of `CCN(CC)C(=S)SCC1=CCOC1=O`, the half-inhibitory concentration (IC50) stood at 136 µM in test [1] (setting [3]); 87 µM in test [2] (setting [4]); 1.39 µM with HeLa (setting [5]); 57.1 µM in the test with PC-3 (setting [6]); 121 µM in the test on MCF7 (setting [7]).
For `CC(C)NC(=S)SCC1=CCOC1=O` the same measures were 59.4 µM, 108 µM, 137 µM, 49.4 µM and 134 µM.
For `O=C1OCC=C1CSC(=S)NC1CC1` the same measures were 53.6 µM, 57.5 µM, 24.1 µM, 117 µM and 94.9 µM.
For `O=C1OCC=C1CSC(=S)NC1CCCCC1` the same measures were over 50 µg/mL, over 50 µg/mL, 150 µM, over 50 µg/mL and 180 µM.
Turning to `O=C1OCC=C1CSC(=S)N1CCCC1`, the IC50 in test [1] (setting [3]) stood at 14.4 µM; in test [2] (setting [4]) it was 31.4 µM; in the test on HeLa (setting [5]), 2.63 µM; with PC-3 (setting [6]) it was 114 µM; in the test with MCF7 (setting [7]), 56.4 µM.
In the same order, the values of `CN1CCN(C(=S)SCC2=CCOC2=O)CC1` are 14.3 µM, 53.7 µM, 0.77 µM, 40.5 µM and 86.5 µM.
Take `O=C1OCC=C1CSC(=S)N1CCOCC1`: the IC50 was 26 µM in test [1] (setting [3]); 37.9 µM in test [2] (setting [4]); 2.43 µM in the test on HeLa (setting [5]); 48.8 µM with PC-3 (setting [6]); 60.3 µM in the test with MCF7 (setting [7]).
In the same order, the values of `O=C1OCC=C1CSC(=S)Nc1ccccc1` are 16.2 µM, 95.3 µM, 111 µM, 186 µM and 89.9 µM.
For `Cc1ccc(NC(=S)SCC2=CCOC2=O)cc1` the same measures were 91 µM, 63.8 µM, 5.44 µM, 93.5 µM and 97.4 µM.
On to `O=C1OCC=C1CSC(=S)Nc1ccc(Cl)cc1`, for which the concentration for half-maximal inhibition (IC50) result (in test [1] (ec9706); in test [2] (spc-a1); with HeLa (hela); in the test with PC-3 (pc-3); in the test on MCF7 (mcf7)) was “Not Active” throughout.
As to `O=C1OCC=C1CSC(=S)NCc1ccccc1`, the IC50 came to 34.3 µM in test [1] (setting [3]); 20.1 µM in test [2] (setting [4]); 15.1 µM in the test with HeLa (setting [5]); 13.7 µM in the test with PC-3 (setting [6]); 31.9 µM in the test on MCF7 (setting [7]).
In the same order, the values of `CN(C)C(=S)SCC1=CC(=O)OC1` are 7.55 µM, over 50 µg/mL, over 50 µg/mL, over 50 µg/mL and 159 µM.
With `CCN(CC)C(=S)SCC1=CC(=O)OC1`, the IC50 in test [1] (setting [3]) is over 50 µg/mL; in test [2] (setting [4]), 57.1 µM; in the test on HeLa (setting [5]) it was 21 µM; with PC-3 (setting [6]), over 50 µg/mL; in the test with MCF7 (setting [7]) it was over 50 µg/mL.
As for `CC(C)N(C(=S)SCC1=CC(=O)OC1)C(C)C`, the 50% inhibitory concentration (IC50) in test [1] (setting [3]) was 49.2 µM; in test [2] (setting [4]), over 50 µg/mL; in the test on HeLa (setting [5]) it was 28.5 µM; in the test with PC-3 (setting [6]), over 50 µg/mL; with MCF7 (setting [7]), over 50 µg/mL.
For the compound `O=C1C=C(CSC(=S)N2CCCC2)CO1`, the IC50 in test [1] (setting [3]) was 106 µM; in test [2] (setting [4]) it was 60 µM; in the test with HeLa (setting [5]), over 50 µg/mL; with PC-3 (setting [6]), over 50 µg/mL; in the test with MCF7 (setting [7]) it was 169 µM.
On to `CN1CCN(C(=S)SCC2=CC(=O)OC2)CC1`, for which the IC50 is 35.8 µM in test [1] (setting [3]); over 50 µg/mL in test [2] (setting [4]); over 50 µg/mL in the test with HeLa (setting [5]); over 50 µg/mL with PC-3 (setting [6]); over 50 µg/mL in the test on MCF7 (setting [7]).
On to `O=C1C=C(CSC(=S)N2CCOCC2)CO1`, for which the IC50 (in test [1] (setting [3]); in the test on HeLa (setting [5]); with PC-3 (setting [6]); in the test on MCF7 (setting [7])) was over 50 µg/mL in each case.
For `CN(Cc1ccccc1)C(=S)SCC1=CC(=O)OC1`, the IC50 (in test [1] (setting [3]); in test [2] (setting [4]); in the test on HeLa (setting [5]); in the test with PC-3 (setting [6]); in the test on MCF7 (setting [7])) was over 50 µg/mL in each case.
In the case of `O=C1CC2(CO1)CSC(=S)N2C1CC1` (centres undefined), the IC50 in test [1] (setting [3]) is over 50 µg/mL; in test [2] (setting [4]), over 50 µg/mL; with HeLa (setting [5]) it was 28.7 µM; with PC-3 (setting [6]), over 50 µg/mL; in the test with MCF7 (setting [7]) it was over 50 µg/mL.
Consider `O=C1CC2(CO1)CSC(=S)N2Cc1ccccc1` (centres undefined), for which the IC50 (in test [1] (setting [3]); in test [2] (setting [4]); with HeLa (setting [5]); with PC-3 (setting [6]); in the test on MCF7 (setting [7])) was over 50 µg/mL in each case.
Take `O=C1CC2(CO1)CSC(=S)N2c1ccccc1` (centres undefined): the IC50 in test [1] (setting [3]) is 128 µM; in test [2] (setting [4]), 101 µM; in the test on HeLa (setting [5]), 18 µM; in the test with PC-3 (setting [6]), over 50 µg/mL; in the test on MCF7 (setting [7]), 134 µM.
For `Cc1ccc(N2C(=S)SCC23COC(=O)C3)cc1` (centres undefined) the same measures were over 50 µg/mL, over 50 µg/mL, over 50 µg/mL, 98.1 µM and over 50 µg/mL.
For `O=C1CC2(CO1)CSC(=S)N2c1ccc(Cl)cc1` (centres undefined) the same measures were 32.6 µM, over 50 µg/mL, over 50 µg/mL, over 50 µg/mL and over 50 µg/mL.
For `O=C1CC2(CO1)CSC(=S)N2c1ccc(F)cc1` (centres undefined) the same measures were over 50 µg/mL, over 50 µg/mL, over 50 µg/mL, over 50 µg/mL and over 50 µg/mL.
On to `O=C1CC2(CO1)CSC(=S)N2c1ccccc1O` (centres undefined), for which the IC50 (in test [1] (setting [3]); in test [2] (setting [4]); with HeLa (setting [5]); in the test on PC-3 (setting [6]); with MCF7 (setting [7])) was over 50 µg/mL throughout.
For the compound `O=c1[nH]cc(F)c(=O)[nH]1` [FLUOROURACIL], the IC50 in test [1] (setting [3]) is 20.3 µM; in test [2] (setting [4]), 26.9 µM; in the test with HeLa (setting [5]) it was 41.5 µM; with PC-3 (setting [6]), 29.3 µM; in the test on MCF7 (setting [7]), 7.54 µM.
